Experimental data as given in ChEMBL document CHEMBL1150419, “Structure-activity relationships of a peptide inhibitor of the human FcRn:human IgG interaction” (Bioorg Med Chem, 2008).

Molecular target: IgG receptor FcRn large subunit p51 (Homo sapiens, UniProt P55899)
Test: Binding affinity to human FcRn at pH 6 by surface plasmon resonance assay
Method in brief: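 Soluble human FcRn coupled to the dextran surface of a CM5 chip; peptide dilutions flowed over the chip. The equilibrium response at each dilution was plotted against concentration and fitted to a steady-state affinity model to give Kd.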

Chain of IgG receptor FcRn large subunit p51 (P55899 whole entry): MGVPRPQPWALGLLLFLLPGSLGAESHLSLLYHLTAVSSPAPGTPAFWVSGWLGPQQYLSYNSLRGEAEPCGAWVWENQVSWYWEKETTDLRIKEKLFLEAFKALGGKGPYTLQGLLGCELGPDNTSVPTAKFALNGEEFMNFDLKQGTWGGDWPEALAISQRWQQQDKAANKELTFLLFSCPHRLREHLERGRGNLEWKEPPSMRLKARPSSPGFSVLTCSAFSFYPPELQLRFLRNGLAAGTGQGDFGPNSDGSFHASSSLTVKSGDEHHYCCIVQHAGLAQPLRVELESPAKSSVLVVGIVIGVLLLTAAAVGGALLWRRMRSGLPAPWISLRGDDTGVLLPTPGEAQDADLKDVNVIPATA

| SMILES | Kd [nM] |
| --- | --- |
| CC(=O)Nc1ccc(C[C@H](NC(=O)[C@H](Cc2cnc[nH]2)NC(=O)CNC(=O)[C@@H](NC(=O)[C@@H](NC(=O)[C@H](Cc2ccccc2)NC(=O)[C@H](CCCN=C(N)N)NC(=O)[C@@H](N)CCC(N)=O)C(C)(C)S)[C@@H](C)O)C(=O)NCC(=O)NCC(=O)N[C@@H](CC(C)C)C(=O)N[C@@H](Cc2ccc(O)cc2)C(=O)N2CCC[C@H]2C(=O)N[C@@H](CS)C(=O)N[C@@H](CC(N)=O)C(=O)NCC(=O)N2CCC[C@H]2C(=O)O)cc1 | 270000 |
| CC(C)C[C@H](NC(=O)CNC(=O)[C@@H](CC(=O)O)NC(=O)[C@H](Cc1ccccc1)NC(=O)[C@H](Cc1cnc[nH]1)NC(=O)CNC(=O)[C@@H](NC(=O)[C@@H](NC(=O)[C@H](Cc1ccccc1)NC(=O)[C@H](CCCN=C(N)N)NC(=O)[C@@H](N)CCC(N)=O)C(C)(C)S)[C@@H](C)O)C(=O)N[C@@H](Cc1ccc(O)cc1)C(=O)N1CCC[C@H]1C(=O)N[C@@H](CS)C(=O)N[C@@H](CC(N)=O)C(=O)NCC(=O)N1CCC[C@H]1C(=O)O | 580 |
| CC(C)C[C@H](NC(=O)CNC(=O)CNC(=O)[C@H](Cc1ccccc1)NC(=O)[C@H](Cc1cnc[nH]1)NC(=O)CNC(=O)[C@@H](NC(=O)[C@H](NC(=O)[C@H](Cc1ccccc1)NC(=O)[C@@H](CCCN=C(N)N)NC(=O)[C@@H](N)CCC(N)=O)C(C)(C)S)[C@@H](C)O)C(=O)N[C@@H](Cc1ccc(O)cc1)C(=O)N1CCC[C@H]1C(=O)N[C@H](CS)C(=O)N[C@@H](CC(N)=O)C(=O)NCC(=O)N1CCC[C@H]1C(=O)O | 280 |
| CC(C)C[C@H](NC(=O)CNC(=O)CNC(=O)[C@H](Cc1ccc([N+](=O)[O-])cc1)NC(=O)[C@H](Cc1cnc[nH]1)NC(=O)CNC(=O)[C@@H](NC(=O)[C@@H](NC(=O)[C@H](Cc1ccccc1)NC(=O)[C@H](CCCN=C(N)N)NC(=O)[C@@H](N)CCC(N)=O)C(C)(C)S)[C@@H](C)O)C(=O)N[C@@H](Cc1ccc(O)cc1)C(=O)N1CCC[C@H]1C(=O)N[C@@H](CS)C(=O)N[C@@H](CC(N)=O)C(=O)NCC(=O)N1CCC[C@H]1C(=O)O | 84000 |
| CC(C)C[C@H](NC(=O)CNC(=O)CNC(=O)[C@H](Cc1ccccc1)NC(=O)[C@H](Cc1cnc[nH]1)NC(=O)CNC(=O)[C@@H](NC(=O)[C@@H](NC(=O)[C@H](Cc1ccccc1)NC(=O)[C@H](CCCNC(=N)N)NC(=O)[C@@H](N)CCC(N)=O)C(C)(C)S)[C@@H](C)O)C(=O)N[C@@H](Cc1ccc([N+](=O)[O-])cc1)C(=O)N1CCC[C@H]1C(=O)N[C@@H](CS)C(=O)N[C@@H](CC(N)=O)C(=O)NCC(=O)N1CCC[C@H]1C(=O)O | 180000 |
| Cc1ccc(C[C@H](NC(=O)[C@H](Cc2cnc[nH]2)NC(=O)CNC(=O)[C@@H](NC(=O)[C@@H](NC(=O)[C@H](Cc2ccccc2)NC(=O)[C@H](CCCN=C(N)N)NC(=O)[C@@H](N)CCC(N)=O)C(C)(C)S)[C@@H](C)O)C(=O)NCC(=O)NCC(=O)N[C@@H](CC(C)C)C(=O)N[C@@H](Cc2ccc(O)cc2)C(=O)N2CCC[C@H]2C(=O)N[C@@H](CS)C(=O)N[C@@H](CC(N)=O)C(=O)NCC(=O)N2CCC[C@H]2C(=O)O)cc1 | 200 |
| CC(C)C[C@H](NC(=O)CNC(=O)CNC(=O)[C@H](Cc1ccccc1)NC(=O)[C@H](Cc1cnc[nH]1)NC(=O)CNC(=O)[C@H](NC(=O)[C@H](NC(=O)[C@H](Cc1ccccc1)NC(=O)[C@H](CCCN=C(N)N)NC(=O)[C@@H](N)CCC(N)=O)C(C)(C)S)[C@@H](C)O)C(=O)N[C@@H](Cc1ccc(O)cc1)C(=O)N1CCC[C@H]1C(=O)N[C@H](CS)C(=O)N[C@@H](CC(N)=O)C(=O)NCC(=O)N1CCC[C@H]1C(=O)O | > 250000 |
| CC(C)C[C@H](NC(=O)CNC(=O)[C@@H](C)NC(=O)[C@H](Cc1ccccc1)NC(=O)[C@H](Cc1cnc[nH]1)NC(=O)CNC(=O)[C@@H](NC(=O)[C@@H](NC(=O)[C@H](Cc1ccccc1)NC(=O)[C@H](CCCNC(=N)N)NC(=O)[C@@H](N)CCC(N)=O)C(C)(C)S)[C@@H](C)O)C(=O)N[C@@H](Cc1ccc(O)cc1)C(=O)N1CCC[C@H]1C(=O)N[C@@H](CS)C(=O)N[C@@H](CC(N)=O)C(=O)NCC(=O)N1CCC[C@H]1C(=O)O | 490 |
| CC(C)C[C@H](NC(=O)[C@@H](Cc1ccccc1)NC(=O)CNC(=O)[C@H](Cc1ccccc1)NC(=O)[C@H](Cc1cnc[nH]1)NC(=O)CNC(=O)[C@@H](NC(=O)[C@@H](NC(=O)[C@H](Cc1ccccc1)NC(=O)[C@H](CCCNC(=N)N)NC(=O)[C@@H](N)CCC(N)=O)C(C)(C)S)[C@@H](C)O)C(=O)N[C@@H](Cc1ccc(O)cc1)C(=O)N1CCC[C@H]1C(=O)N[C@@H](CS)C(=O)N[C@@H](CC(N)=O)C(=O)NCC(=O)N1CCC[C@H]1C(=O)O | 1700 |
| CC(C)C[C@H](NC(=O)CNC(=O)CNC(=O)[C@H](Cc1ccc(N)cc1)NC(=O)[C@H](Cc1cnc[nH]1)NC(=O)CNC(=O)[C@@H](NC(=O)[C@@H](NC(=O)[C@H](Cc1ccccc1)NC(=O)[C@H](CCCN=C(N)N)NC(=O)[C@@H](N)CCC(N)=O)C(C)(C)S)[C@@H](C)O)C(=O)N[C@@H](Cc1ccc(O)cc1)C(=O)N1CCC[C@H]1C(=O)N[C@@H](CS)C(=O)N[C@@H](CC(N)=O)C(=O)NCC(=O)N1CCC[C@H]1C(=O)O | 1000 |
| CC(C)C[C@H](NC(=O)CNC(=O)CNC(=O)[C@H](Cc1c(F)c(F)c(F)c(F)c1F)NC(=O)[C@H](Cc1cnc[nH]1)NC(=O)CNC(=O)[C@@H](NC(=O)[C@@H](NC(=O)[C@H](Cc1ccccc1)NC(=O)[C@H](CCCN=C(N)N)NC(=O)[C@@H](N)CCC(N)=O)C(C)(C)S)[C@@H](C)O)C(=O)N[C@@H](Cc1ccc(O)cc1)C(=O)N1CCC[C@H]1C(=O)N[C@@H](CS)C(=O)N[C@@H](CC(N)=O)C(=O)NCC(=O)N1CCC[C@H]1C(=O)O | 70000 |
| CC(C)C[C@H](NC(=O)[C@@H](Cc1ccc(O)cc1)NC(=O)CNC(=O)[C@H](Cc1ccccc1)NC(=O)[C@H](Cc1cnc[nH]1)NC(=O)CNC(=O)[C@@H](NC(=O)[C@@H](NC(=O)[C@H](Cc1ccccc1)NC(=O)[C@H](CCCN=C(N)N)NC(=O)[C@@H](N)CCC(N)=O)C(C)(C)S)[C@@H](C)O)C(=O)N[C@@H](Cc1ccc(O)cc1)C(=O)N1CCC[C@H]1C(=O)N[C@@H](CS)C(=O)N[C@@H](CC(N)=O)C(=O)NCC(=O)N1CCC[C@H]1C(=O)O | 1500 |
| CC(C)C[C@H](NC(=O)[C@@H](Cc1cnc[nH]1)NC(=O)CNC(=O)[C@H](Cc1ccccc1)NC(=O)[C@H](Cc1cnc[nH]1)NC(=O)CNC(=O)[C@@H](NC(=O)[C@@H](NC(=O)[C@H](Cc1ccccc1)NC(=O)[C@H](CCCN=C(N)N)NC(=O)[C@@H](N)CCC(N)=O)C(C)(C)S)[C@@H](C)O)C(=O)N[C@@H](Cc1ccc(O)cc1)C(=O)N1CCC[C@H]1C(=O)N[C@@H](CS)C(=O)N[C@@H](CC(N)=O)C(=O)NCC(=O)N1CCC[C@H]1C(=O)O | 2000 |
| CC(C)C[C@H](NC(=O)CN(C)C(=O)[C@@H](C)NC(=O)[C@H](Cc1ccccc1)NC(=O)[C@H](Cc1cnc[nH]1)NC(=O)CNC(=O)[C@@H](NC(=O)[C@@H](NC(=O)[C@H](Cc1ccccc1)NC(=O)[C@H](CCCNC(=N)N)NC(=O)[C@@H](N)CCC(N)=O)C(C)(C)S)[C@@H](C)O)C(=O)N[C@@H](Cc1ccc(O)cc1)C(=O)N1CCC[C@H]1C(=O)N[C@@H](CS)C(=O)N[C@@H](CC(N)=O)C(=O)NCC(=O)N1CCC[C@H]1C(=O)O | 190 |
| CC(C)C[C@H](NC(=O)[C@@H]1CCCN1C(=O)[C@@H](Cc1ccccc1)NC(=O)[C@H](Cc1ccccc1)NC(=O)[C@H](Cc1cnc[nH]1)NC(=O)CNC(=O)[C@@H](NC(=O)[C@@H](NC(=O)[C@H](Cc1ccccc1)NC(=O)[C@H](CCCNC(=N)N)NC(=O)[C@@H](N)CCC(N)=O)C(C)(C)S)[C@@H](C)O)C(=O)N[C@@H](Cc1ccc(O)cc1)C(=O)N1CCC[C@H]1C(=O)N[C@@H](CS)C(=O)N[C@@H](CC(N)=O)C(=O)NCC(=O)N1CCC[C@H]1C(=O)O | 3800 |
